Data: ChEMBL document CHEMBL4680373, “Evaluation of 5-(Trifluoromethyl)-1,2,4-oxadiazole-Based Class IIa HDAC Inhibitors for Huntington's Disease” (ACS Med Chem Lett, 2021)

Tests used:
[1] = Toxicity in CBAxC57BL/6J mouse assessed as effect on head tremor at 10 to 100 mg/kg, po bid for 14.5 days; format: organism-based; conditions: in vivo, 348 h, dose 10-100 mg/kg, time 14.5 day
In short: (§1)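 R6/2 HD mice and wild-type littermates, male and female, were dosed orally b.i.d. at 10, 30 or 100 mg/kg or with vehicle for 14.5 days. Vehicle was 10% (w/v) hydroxypropyl-β-cyclodextrin in 50 mM citrate buffer. Body weight, body temperature, passive observations and active manipulation scores were recorded. Blood and brain were collected 2 h after the final dose.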

Cytochrome P450 1A2 = Cytochrome P450 1A2 (Homo sapiens, UniProt P05177); test: Inhibition of CYP1A2 in human liver microsomes using phenacetin as substrate incubated for 30 mins by LC-MS/MS analysis; format: ADME
[2] = Time during which drug concentration exceeds the IC50 for inhibition of human Class 2A HDAC in C57BL/6J mouse brain at 100 mg/kg, po administered via gavage by LC-MS/MS analysis; format: organism-based; conditions: in vivo
In short: (§2)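 Single oral gavage doses of 10, 30 or 100 mg/kg were given to C57/BL6 mice. Brain and blood were sampled from 0.25 to 12 h and compound measured by LC-MS/MS. The time that total brain exposure stayed above the class IIa cellular IC50 was then estimated.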

[3] = target: Muscarinic acetylcholine receptor M1 (Homo sapiens, UniProt P11229); test: Displacement of [3H]pirenzapine from human recombinant M1 receptor incubated for 1 hr by radiometric scintillation counting analysis
[4] = Inhibition of Class 1/2b HDAC in human Jurkat E6.1 cells using Boc-Lys-(Ac)-AMC as substrate by fluorogenic assay; format: cell-based
In short: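 Whole-cell assay in Jurkat E6.1 cells with artificial fluorogenic substrates: Boc-Lys-(TFA)-AMC for class IIa/HDAC8 activity, which in this line is mostly HDAC4, and Boc-Lys-(Ac)-AMC for class I/IIb activity. IC50 given as the geometric mean of three experiments.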

Cytochrome P450 2C9 = Cytochrome P450 2C9 (Homo sapiens, UniProt P11712); test: Inhibition of CYP2C9 in human liver microsomes using diclofenac as substrate incubated for 15 mins by LC-MS/MS analysis; format: ADME
[5] = In vivo inhibition of Class 1 HDAC in C57BL/6J mouse brain assessed as increase in H4K12 acetylation administered orally via gavage measured after 2 to 4 hrs by dot blot technique; format: organism-based; conditions: po, dose lower 10 mg/kg, time lower 2 hrs, dose upper 100 mg/kg, time upper 4 hrs
In short: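 Mice received single oral gavage doses of 10, 30 or 100 mg/kg, and brains were sampled from 0.25 to 12 h. Brain compound levels were measured by LC-MS/MS. Dot blots read H4K12 acetylation normalized to histone H4, or pan-acetyl-lysine normalized to tubulin.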

[6] = Toxicity in CBAxC57BL/6J mouse assessed as effect on ataxia at 10 to 100 mg/kg, po bid for 14.5 days; format: organism-based; conditions: in vivo, 348 h, dose 10-100 mg/kg, time 14.5 day; in short: as §1
Homo sapiens = organism: Homo sapiens; test: Inhibition of sodium channel (unknown origin) at 10 uM
In short: (§3)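 Broad selectivity panel of binding, cellular, functional and enzymatic assays run by a contract lab. Each test was done at a single 10 μM concentration and reported as percent inhibition.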

[7] = target: Class 1 histone deacetylase (Homo sapiens, UniProt Q13547+O15379+Q92769+Q9BY41); test: Inhibition of Class 1 HDAC in human HEK293 cells using H4K12 as substrate by fluorogenic assay; format: cell-based
[8] = Intrinsic Clearance in mouse liver microsomes; format: ADME, Microsome; conditions: read-out: CLH
[9] = target: Muscarinic acetylcholine receptor M1 (Homo sapiens) (UniProt P11229); test: Displacement of [3H]pirenzapine from human recombinant M1 receptor at 10 uM incubated for 1 hr by radiometric scintillation counting analysis; in short: as §3
[10] = target: Muscarinic acetylcholine receptor M5 (Homo sapiens) (UniProt P08912); test: Displacement of [3H]4-DAMP from human recombinant M5 receptor at 10 uM incubated for 1 hr by radiometric scintillation counting analysis; in short: as §3
[11] = In vivo inhibition of Class 2B HDAC in CBAxC57BL/6J mouse brain assessed as increase in tubulin acetylation at 30 to 100 mg/kg, po bid for 14.5 days by western blot analysis; format: organism-based; conditions: 348 h, dose 30-100 mg/kg, time 14.5 day
In short: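 R6/2 and wild-type littermate mice of both sexes were dosed orally b.i.d. for 14.5 days with 10, 30 or 100 mg/kg or vehicle (10% w/v hydroxypropyl-β-cyclodextrin in 50 mM citrate buffer). Half-brains were collected 2 h after the last dose. Dot blots measured global and H4K12 acetylation; Western blots measured H3, H4 and tubulin acetylation. Genotypes were pooled.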

[12] = Time during which drug concentration exceeds the IC50 for inhibition of human Class 2A HDAC in C57BL/6J mouse brain at 30 mg/kg, po administered via gavage by LC-MS/MS analysis; format: organism-based; conditions: in vivo; in short: as §2
[13] = target: Muscarinic acetylcholine receptor M2 (Homo sapiens) (UniProt P08172); test: Displacement of [3H]AF-DX384 from human recombinant M2 receptor at 10 uM incubated for 1 hr by radiometric scintillation counting analysis; in short: as §3
[14] = Tmax in C57BL/6J mouse brain at 11.5 mg/kg, po administered via gavage by LC-MS/MS analysis; format: ADME, organism-based
[15] = target: Histone deacetylase 3/Nuclear receptor corepressor 1 (HDAC3/NCoR1) (Homo sapiens); test: Inhibition of HDAC3/NCOR1 (unknown origin) using Boc-Lys(Ac) as substrate by fluorogenic assay
[16] = Unbound fraction in mouse brain; format: ADME, tissue-based
In short: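 Unbound fraction measured in mouse brain homogenate.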

[17] = Toxicity in CBAxC57BL/6J mouse assessed as effect on struggle by tail at 10 to 100 mg/kg, po bid for 14.5 days; format: organism-based; conditions: in vivo, 348 h, dose 10-100 mg/kg, time 14.5 day; in short: as §1
[18] = Toxicity in CBAxC57BL/6J mouse assessed as effect on retropulsion at 10 to 100 mg/kg, po bid for 14.5 days; format: organism-based; conditions: in vivo, 348 h, dose 10-100 mg/kg, time 14.5 day; in short: as §1
[19] = target: Muscarinic acetylcholine receptor M2 (Homo sapiens, UniProt P08172); test: Displacement of [3H]AF-DX384 from human recombinant M2 receptor incubated for 1 hr by radiometric scintillation counting analysis
[20] = Toxicity in CBAxC57BL/6J mouse assessed as effect on irritability at 10 to 100 mg/kg, po bid for 14.5 days; format: organism-based; conditions: in vivo, 348 h, dose 10-100 mg/kg, time 14.5 day; in short: as §1
[21] = Inhibition of Class 2b HDAC in human HEK293 cells using alpha-tubulin as substrate by fluorogenic assay; format: cell-based
Histone deacetylase 4 = Histone deacetylase 4 (Homo sapiens, UniProt P56524); test: Inhibition of human recombinant HDAC4 at 10 uM incubated for 30 mins by fluorometry; in short: as §3
[22] = target: Voltage-gated inwardly rectifying potassium channel KCNH2 (Homo sapiens, UniProt Q12809); test: Inhibition of human ERG
In short: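 hERG affinity was measured on the IonWorks automated electrophysiology platform and reported as Kd.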

[23] = Toxicity in CBAxC57BL/6J mouse assessed as effect on flaccidity at 10 to 100 mg/kg, po bid for 14.5 days; format: organism-based; conditions: in vivo, 348 h, dose 10-100 mg/kg, time 14.5 day; in short: as §1
[24] = target: Sigma non-opioid intracellular receptor 1 (Homo sapiens) (UniProt Q99720); test: Displacement of [3H](+)-pentazocine from human sigma1 receptor at 10 uM incubated for 120 mins by radiometric scintillation counting analysis; in short: as §3
Sigma non-opioid intracellular receptor 1 (Homo sapiens), sequence (Q99720 whole entry): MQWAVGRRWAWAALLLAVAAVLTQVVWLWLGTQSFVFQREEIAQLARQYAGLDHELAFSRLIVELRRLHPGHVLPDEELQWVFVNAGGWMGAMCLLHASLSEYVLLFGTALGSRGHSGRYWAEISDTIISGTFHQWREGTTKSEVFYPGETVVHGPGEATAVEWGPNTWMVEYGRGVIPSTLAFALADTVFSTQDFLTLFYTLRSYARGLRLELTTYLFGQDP

Muscarinic acetylcholine receptor M2, sequence (P08172 whole entry): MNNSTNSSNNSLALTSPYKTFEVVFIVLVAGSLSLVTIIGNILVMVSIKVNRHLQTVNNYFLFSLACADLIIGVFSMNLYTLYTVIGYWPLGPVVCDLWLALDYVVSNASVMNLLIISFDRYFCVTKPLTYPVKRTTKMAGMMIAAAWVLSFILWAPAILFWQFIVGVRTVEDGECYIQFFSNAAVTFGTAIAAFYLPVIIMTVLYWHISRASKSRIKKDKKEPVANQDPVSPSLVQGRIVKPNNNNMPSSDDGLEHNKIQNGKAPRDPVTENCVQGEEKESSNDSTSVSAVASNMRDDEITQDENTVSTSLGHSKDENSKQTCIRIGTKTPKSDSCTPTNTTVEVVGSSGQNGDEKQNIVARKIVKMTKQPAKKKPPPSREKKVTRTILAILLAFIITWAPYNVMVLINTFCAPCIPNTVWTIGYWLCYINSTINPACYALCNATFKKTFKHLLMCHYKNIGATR
Muscarinic acetylcholine receptor M2 (Homo sapiens), sequence (P08172 whole entry): as above
Cytochrome P450 2C9, sequence (P11712 whole entry): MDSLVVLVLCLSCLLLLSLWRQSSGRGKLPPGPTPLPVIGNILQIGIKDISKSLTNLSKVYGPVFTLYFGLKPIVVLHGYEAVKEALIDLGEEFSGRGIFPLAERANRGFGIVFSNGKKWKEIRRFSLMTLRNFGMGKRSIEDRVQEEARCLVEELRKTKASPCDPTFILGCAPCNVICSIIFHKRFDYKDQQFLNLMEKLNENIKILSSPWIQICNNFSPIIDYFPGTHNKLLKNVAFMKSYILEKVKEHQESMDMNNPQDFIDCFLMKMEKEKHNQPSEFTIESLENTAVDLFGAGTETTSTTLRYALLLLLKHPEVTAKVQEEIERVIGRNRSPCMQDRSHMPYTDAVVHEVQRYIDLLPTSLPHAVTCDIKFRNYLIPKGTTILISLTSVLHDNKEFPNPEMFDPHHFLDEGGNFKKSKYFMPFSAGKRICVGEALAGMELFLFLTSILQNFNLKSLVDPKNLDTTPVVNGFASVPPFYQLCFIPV
Muscarinic acetylcholine receptor M5 (Homo sapiens), sequence (P08912 whole entry): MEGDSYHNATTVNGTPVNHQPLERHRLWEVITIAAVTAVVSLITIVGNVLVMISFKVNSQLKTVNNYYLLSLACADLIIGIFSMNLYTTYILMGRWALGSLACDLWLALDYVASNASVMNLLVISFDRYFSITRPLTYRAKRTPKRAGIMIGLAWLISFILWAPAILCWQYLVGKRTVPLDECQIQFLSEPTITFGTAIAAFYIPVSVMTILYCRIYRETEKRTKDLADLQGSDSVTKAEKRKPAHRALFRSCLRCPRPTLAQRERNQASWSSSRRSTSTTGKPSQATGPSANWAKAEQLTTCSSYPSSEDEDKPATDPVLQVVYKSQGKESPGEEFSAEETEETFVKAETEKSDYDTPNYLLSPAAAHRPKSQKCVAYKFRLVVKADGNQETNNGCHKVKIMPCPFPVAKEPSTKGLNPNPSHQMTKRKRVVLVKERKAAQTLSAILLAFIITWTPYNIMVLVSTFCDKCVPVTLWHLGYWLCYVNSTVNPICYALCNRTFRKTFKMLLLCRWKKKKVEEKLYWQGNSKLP
Voltage-gated inwardly rectifying potassium channel KCNH2, sequence (Q12809 whole entry): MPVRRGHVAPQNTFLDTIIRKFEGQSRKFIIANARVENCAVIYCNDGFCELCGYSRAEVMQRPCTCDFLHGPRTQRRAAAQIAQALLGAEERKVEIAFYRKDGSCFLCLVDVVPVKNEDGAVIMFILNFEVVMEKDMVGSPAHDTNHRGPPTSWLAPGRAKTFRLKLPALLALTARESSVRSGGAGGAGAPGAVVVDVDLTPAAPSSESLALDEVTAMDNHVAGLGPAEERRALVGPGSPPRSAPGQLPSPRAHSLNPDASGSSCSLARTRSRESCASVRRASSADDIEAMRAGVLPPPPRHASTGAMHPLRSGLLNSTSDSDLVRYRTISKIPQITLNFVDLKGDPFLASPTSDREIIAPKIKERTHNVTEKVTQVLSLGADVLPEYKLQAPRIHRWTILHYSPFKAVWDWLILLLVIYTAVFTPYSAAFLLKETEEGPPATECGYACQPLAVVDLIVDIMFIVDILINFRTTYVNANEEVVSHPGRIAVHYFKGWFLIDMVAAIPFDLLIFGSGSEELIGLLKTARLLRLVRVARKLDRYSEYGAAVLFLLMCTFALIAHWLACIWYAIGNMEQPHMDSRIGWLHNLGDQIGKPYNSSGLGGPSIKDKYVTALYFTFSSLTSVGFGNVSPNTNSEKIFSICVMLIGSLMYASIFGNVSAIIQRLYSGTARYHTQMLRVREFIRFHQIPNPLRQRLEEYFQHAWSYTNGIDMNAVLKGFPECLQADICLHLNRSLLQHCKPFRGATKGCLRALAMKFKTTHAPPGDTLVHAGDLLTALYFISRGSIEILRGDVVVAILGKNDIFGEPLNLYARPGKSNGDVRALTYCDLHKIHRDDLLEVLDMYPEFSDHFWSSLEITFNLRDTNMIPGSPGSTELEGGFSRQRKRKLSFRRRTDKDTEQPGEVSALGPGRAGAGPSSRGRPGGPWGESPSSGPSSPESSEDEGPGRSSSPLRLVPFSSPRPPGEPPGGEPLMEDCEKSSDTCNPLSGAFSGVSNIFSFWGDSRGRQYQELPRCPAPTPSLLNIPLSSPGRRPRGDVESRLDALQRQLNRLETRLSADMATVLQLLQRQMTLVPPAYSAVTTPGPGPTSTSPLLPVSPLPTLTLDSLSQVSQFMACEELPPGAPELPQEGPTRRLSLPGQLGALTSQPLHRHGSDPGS
Cytochrome P450 1A2, sequence (P05177 whole entry): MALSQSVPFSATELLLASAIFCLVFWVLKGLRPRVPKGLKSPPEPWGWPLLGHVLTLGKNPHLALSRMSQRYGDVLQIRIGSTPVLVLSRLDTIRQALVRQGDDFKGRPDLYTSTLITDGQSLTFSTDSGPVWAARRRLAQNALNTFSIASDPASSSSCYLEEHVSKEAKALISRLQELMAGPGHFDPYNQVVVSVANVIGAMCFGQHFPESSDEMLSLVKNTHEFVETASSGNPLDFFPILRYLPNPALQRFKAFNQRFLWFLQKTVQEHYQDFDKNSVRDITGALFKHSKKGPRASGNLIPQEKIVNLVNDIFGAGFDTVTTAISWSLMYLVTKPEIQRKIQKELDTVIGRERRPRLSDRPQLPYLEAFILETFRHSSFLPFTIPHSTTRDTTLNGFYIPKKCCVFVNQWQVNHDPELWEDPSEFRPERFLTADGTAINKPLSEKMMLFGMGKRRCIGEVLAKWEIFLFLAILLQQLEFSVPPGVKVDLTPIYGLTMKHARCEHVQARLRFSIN
Muscarinic acetylcholine receptor M1 (Homo sapiens), sequence (P11229 whole entry): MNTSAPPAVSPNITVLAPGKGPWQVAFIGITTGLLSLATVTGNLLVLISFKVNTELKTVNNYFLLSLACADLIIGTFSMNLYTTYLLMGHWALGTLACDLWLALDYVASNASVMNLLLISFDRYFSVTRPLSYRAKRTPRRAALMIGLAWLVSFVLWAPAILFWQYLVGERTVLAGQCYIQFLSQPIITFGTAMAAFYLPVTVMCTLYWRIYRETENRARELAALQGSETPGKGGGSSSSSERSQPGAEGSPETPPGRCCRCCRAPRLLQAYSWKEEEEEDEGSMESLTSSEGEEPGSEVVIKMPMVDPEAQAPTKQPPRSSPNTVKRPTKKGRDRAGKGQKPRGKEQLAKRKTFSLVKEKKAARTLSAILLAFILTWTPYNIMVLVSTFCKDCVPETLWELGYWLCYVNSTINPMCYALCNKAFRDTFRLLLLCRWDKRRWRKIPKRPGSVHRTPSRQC
Muscarinic acetylcholine receptor M1, sequence (P11229 whole entry): as above
Histone deacetylase 4, sequence (P56524 whole entry): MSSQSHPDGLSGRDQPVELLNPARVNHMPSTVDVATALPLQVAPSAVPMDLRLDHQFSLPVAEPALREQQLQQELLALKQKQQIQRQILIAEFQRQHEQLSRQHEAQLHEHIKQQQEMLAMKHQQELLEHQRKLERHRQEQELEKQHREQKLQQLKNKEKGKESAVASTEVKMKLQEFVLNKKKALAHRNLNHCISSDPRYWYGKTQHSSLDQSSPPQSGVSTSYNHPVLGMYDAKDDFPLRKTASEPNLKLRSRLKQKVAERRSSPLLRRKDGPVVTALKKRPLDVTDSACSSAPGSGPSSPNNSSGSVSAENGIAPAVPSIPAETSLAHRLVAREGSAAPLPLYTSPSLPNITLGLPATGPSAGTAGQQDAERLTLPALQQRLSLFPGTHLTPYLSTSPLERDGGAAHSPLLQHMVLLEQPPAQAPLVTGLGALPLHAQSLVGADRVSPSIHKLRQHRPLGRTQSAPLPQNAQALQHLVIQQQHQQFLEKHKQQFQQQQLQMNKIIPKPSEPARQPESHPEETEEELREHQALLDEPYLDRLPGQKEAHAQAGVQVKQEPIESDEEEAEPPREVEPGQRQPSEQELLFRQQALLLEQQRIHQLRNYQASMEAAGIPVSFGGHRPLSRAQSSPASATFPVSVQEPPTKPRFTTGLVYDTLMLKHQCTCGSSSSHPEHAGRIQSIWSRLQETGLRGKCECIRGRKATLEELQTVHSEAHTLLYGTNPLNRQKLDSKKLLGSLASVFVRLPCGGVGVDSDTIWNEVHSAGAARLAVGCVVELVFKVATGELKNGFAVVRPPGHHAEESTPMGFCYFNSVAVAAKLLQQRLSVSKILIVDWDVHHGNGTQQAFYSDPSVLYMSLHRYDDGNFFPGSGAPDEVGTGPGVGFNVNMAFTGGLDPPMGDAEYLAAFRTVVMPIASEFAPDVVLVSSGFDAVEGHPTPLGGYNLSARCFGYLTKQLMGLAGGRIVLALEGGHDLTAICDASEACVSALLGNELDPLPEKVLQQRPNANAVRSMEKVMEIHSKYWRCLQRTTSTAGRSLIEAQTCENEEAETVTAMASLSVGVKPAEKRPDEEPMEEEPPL

Compound: C[C@H](CN1CCC[C@@H]1C)NC(=O)c1ccc(-c2noc(C(F)(F)F)n2)cc1
- Activity [1]: Non-Toxic
- IC50 (Cytochrome P450 1A2): > 50 µM
- T>IC50 [2]: 14 h
- Kd [3]: > 5 µM
- IC50 [4]: 5 µM
- IC50 (Cytochrome P450 2C9): > 50 µM
- Activity [5]: Toxic
- Activity [6]: Non-Toxic
- inhibition (Homo sapiens): > 50%
- IC50 [7]: 9.9 µM
- CLint scaled [8]: 86 mL/min/kg
- inhibition [9]: > 80%
- inhibition [10]: > 80%
- Activity [11]: Toxic
- T>IC50 [12]: 8 h
- inhibition [13]: > 80%
- Tmax [14]: 30 min
- IC50 [15]: 10 µM
- fraction unbound [16]: 0.17
- Activity [17]: Non-Toxic
- Activity [18]: Non-Toxic
- Kd [19]: > 5 µM
- Activity [20]: Non-Toxic
- IC50 [21]: > 29 µM
- inhibition (Histone deacetylase 4): > 80%
- Kd [22]: 3.9 µM
- Activity [23]: Non-Toxic
- inhibition [24]: > 50%
